An excerpt weighted towards active compounds, which were near 3.6% of everything screened.
Measles CPE: protection of cells from measles virus; hit rate 1.5% among 140,000; AID 841; protection (pct of control), % at 4 µM; Measles virus-infected cells, CPE protection, absorbance; in the data active = protection mostly above about 24%, no sharp cut-off; inactive = mostly below about 26%
RAM inhibit: inhibitors of the yeast RAM network | S. cerevisiae dse1pr::URA3 reporter, 5-FOA growth OD615, 2 d; analog-sensitive cbk1-as2 kinase mutant strain | inhibition, % at 50 µM | hit rate 1.8% among 190,000;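 active = inhibition above a set limit, 3 SD over mean compound inhibition, cut at about 8.4% in these data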;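 also: 0% = DMSO-only wells with no growth and 100% = 10 µM 1-NA-PP1 full growth; inhibition rescues growth on 5-FOA so higher OD means more RAM inhibition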
BB579 growth dn: chemicals that inhibit yeast BB579 growth in restrictive medium (lifespan-shortening candidates); hit rate 0.51% among 140,000; S. cerevisiae BB579 growth, OD615, 48 h; inhibition, % at 10 µM;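 active = inhibition above a set limit, 3 SD over the mean compound inhibition, cut at about 44% in these data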
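System: Saccharomyces cerevisiae DeaD strain BB579, replicative lifespan model yeast. Buffer or medium: restrictive glucose-based CSMM-D medium. Doses: one dose, 10 µM compound with 0.25% DMSO. Timing: 4 h preincubation and 48 h exposure at 30 °C. Detection: turbidity as optical density at 615 nm. Benchmarks: amphotericin B 10 µg/mL, positive.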
Yeast life ext: extends the lifespan of yeast; S. cerevisiae growth with nicotinamide, OD615; deaD strain in restrictive glucose medium; inhibition of the nicotinamide effect, % at 10 µM; hit rate 0.68% among 130,000;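 active = inhibition above a set limit, placed 3 SD over the median of all compounds, cut at about 26% in these data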;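 also: 0% = nicotinamide-treated wells and 100% = cells grown without nicotinamide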
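System: DeaD-strain S. cerevisiae / Buffer or medium: CSMM-D, restrictive glucose (dextrose) synthetic minimal medium / Probe or stimulus: nicotinamide, 1.5 mM, co-present with compound / Compound: one concentration, 10 µM, DMSO 0.25% / Incubation: 48 h compound exposure at 30 °C, humidified / Technique: optical density (absorbance) at 615 nm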
* = called active by the depositor; · = not tested or not shown.

SMILES | Measles CPE | RAM inhibit | BB579 growth dn | Yeast life ext
CSc1nnc2c(n1)c(C)nn2-c1ccc(C)cc1 | 38* | 2 | -8 | ·
O=C(N/N=C\c1ccc(Br)o1)C1COc2ccccc2O1 (configuration not stated) | · | 0 | · | ·
C=C(C)c1cccc(C(C)(C)NC(=O)Nc2ccccc2OCC)c1 | 32 | 6 | -44 | 3
CC(C)Cc1cc(C(=O)Nc2sc3c(c2C#N)CCC3)no1 | 5 | 10* | -7 | 3
CCCCC1C(=O)N(c2ccccc2)N(c2ccccc2)C1=O | 60* | 2 | -24 | 28*
Cc1nn2c3ccccc3n(CCN3CCCCC3)c2nc1=O | 9 | 0 | -9 | ·
CCCN(C(=O)CCl)C1=CCCCC1 | · | 0 | · | ·
CCOc1ccccc1N1CCN(CC(=O)NCCc2ccc(S(N)(=O)=O)cc2)CC1 | · | 1 | · | ·
CCc1ccc(CN(C)C(=O)c2cc(COc3c(F)cccc3F)on2)cc1 | · | 9.4* | · | ·
CCOC(=O)CN(C(=O)CSc1nnc(CNc2ccc(F)cc2)o1)c1ccccc1 | 8 | 1 | -67 | -5
FC(F)Oc1ccc(NC(=S)NCCc2ccccn2)cc1 | · | 1 | · | ·
Cc1nc(NCCc2ccccc2)c(C#N)c(C)c1[N+](=O)[O-] | 28 | 1 | -31 | -7
CCN(C(=O)c1ccc(C)c(Br)c1)c1ccccc1 | · | 0 | · | ·
Cc1cc(/C=N/n2cnnc2)c(C)n1-c1ccc(OCc2ccc(Cl)cc2Cl)cc1 | 3 | 0 | 46* | -11
Cc1cc(N)n(-c2ccc(S(N)(=O)=O)cc2[N+](=O)[O-])n1 | · | 1 | · | ·
Cc1ccccc1S(=O)(=O)Oc1ccccc1C(=O)Oc1ccccc1 | 4 | 8 | -12 | -13
COC(=O)C1=C(C)N(C)C(=S)NC1c1c(OC)ccc2ccccc12 (configuration not stated) | · | 3 | · | ·
Clc1ccc2[nH]c3c(NCCCN4CCOCC4)ncnc3c2c1 | 44* | 1 | -2 | -33
CC1CC(C)CN(CCOc2ccc(Br)cc2)C1 (configuration not stated) | 7 | 1 | -4 | 3
Cc1ccc(Nc2nc(CSc3nnc(-c4cccs4)o3)cs2)cc1 | 12 | 5 | -30 | -4
CC[n+]1c(-c2ccc(C)cc2)csc1Nc1c(C)n(C)n(-c2ccccc2)c1=O | 30* | 1 | -33 | -2
COC(=O)c1ccc(CSc2cc(C)c3cccc(C)c3n2)o1 | · | 8.5* | · | ·
O=C(NN=C1CCCC1)C(=O)Nc1cccc(C(F)(F)F)c1 | 4 | 0 | -2 | -10
O=C(Nc1nnc(CCS(=O)(=O)c2ccc(Br)cc2)s1)c1ccc([N+](=O)[O-])cc1 | 23 | 1 | -28 | -9
Cc1ccc(C)c2[nH]c(=O)c(CCNC(=O)c3cc4ccccc4o3)cc12 | 2 | 8.5* | -16 | 0
SMILES | Measles CPE | RAM inhibit | BB579 growth dn | Yeast life ext
COc1cccc(NC(=O)NC2CCCc3ccccc32)c1 (configuration not stated) | · | 8.8* | · | ·
Cc1ccccc1Cn1nc(C)c(NC(=O)c2sc3ccccc3c2Cl)c1C | 64* | 3 | -34 | -8
CN(/C=C1/C(=O)CNC1=O)CCO | · | 2 | · | ·
COc1ccc(-c2cc(C(=O)Nc3nc4c(C)cccc4s3)c3ccccc3n2)cc1OC | 7 | 8.6* | -50 | -12
O=C(O)CCn1cc(/C=C/C(=O)c2ccc(Cl)cc2)c(-c2ccc(Br)cc2)n1 | 14 | 4 | 52* | -10
Cc1ccc(Cl)cc1NC(=O)Cn1cccc1 | 70* | 0 | -31 | -12
CN(C)C(=O)c1c(C(F)(F)F)nn(C)c1Cl | · | 0 | · | ·
Cc1ccc(NC(=O)c2noc(C(C)C)c2[N+](=O)[O-])cc1 | · | 1 | · | ·
COc1ccc([N+](=O)[O-])cc1NC(=O)C(C)c1ccccc1 (configuration not stated) | 29 | 1 | -12 | -2
Cc1cc(C(=O)COc2ncnc3sccc23)c(C)n1C | 11 | 2 | -63 | 35*
S=C(Nc1ccc(Cc2ccncc2)cc1)Nc1cccc(Cl)c1 | · | 0 | · | ·
COc1cc(-c2nnc(-c3ccncc3)o2)ccc1OCc1ccccc1 | 91* | 3 | -47 | -17
COc1cccc(/C=C2\SC(=S)N(CC3CCCO3)C2=O)c1 (configuration not stated) | 16 | 8.6* | -20 | 1
Cc1ccc(O)c(C(=O)c2cnc3c(c2)COc2ccc(C)cc2-3)c1 | 21 | 8.7* | -38 | ·
CCC1C/C(=C\c2cccnc2)C(=O)/C(=C/c2cccnc2)C1 (configuration not stated) | 1 | -1 | -13 | 84*
CC1CN(C(=S)NC(=O)c2ccco2)CC(C)O1 (configuration not stated) | 34 | 1 | -12 | 0
O=C(CSc1ccc(-c2cccs2)nn1)c1cccs1 | · | 3 | · | ·
Cc1c(Cl)cn2c(=O)cc(CN3CCN(c4ccc(F)cc4)CC3)nc2c1Cl | · | 0 | · | ·
CC(C)CN(CC(C)C)S(=O)(=O)N1CCC(C(=O)NCc2ccco2)CC1 | · | 0 | · | ·
Cc1cc(C)c(C#N)c(SCC2COc3ccccc3O2)n1 (configuration not stated) | 3 | 8.5* | -57 | -13
CCOC(=O)N1CCC(N2C(=O)c3ccccc3C2Nc2ccc(C)cc2)CC1 (configuration not stated) | 36* | 0 | -12 | -11
CCc1ccc(OCc2nnc(SCC(=O)N3CCN(c4ccccc4)CC3)o2)cc1 | 33 | 8.4* | -35 | ·
O=[N+]([O-])c1cc(S(=O)(=O)C(F)(F)F)ccc1Sc1nc2ccccc2s1 | 1 | 8.5* | -22 | 21
O=C(CCSc1nnc(-c2ccncc2)o1)Nc1ccc(Cl)cc1 | 26 | 1 | 86* | -12
COc1ccc(N2C(=O)CC(N3CCN(S(=O)(=O)c4ccc(Cl)cc4)CC3)C2=O)cc1 (configuration not stated) | · | 3 | · | ·
SMILES | Measles CPE | RAM inhibit | BB579 growth dn | Yeast life ext
Cc1cccc(NC(=O)CSc2nc(N)cc(N)n2)c1 | 13 | 0 | -43 | ·
O=C(CCCN1C(=O)/C(=C\c2cccc(Br)c2)SC1=S)Nc1cccnc1 | · | 3 | · | ·
NNC(=O)C1CC1c1ccc(Cl)cc1 (configuration not stated) | 10 | 1 | -21 | 2
Cc1ccc(O)c(-c2cc(C(=O)NCc3ccc4c(c3)OCO4)[nH]n2)c1 | 29* | 7 | -14 | 3
CSc1cccc(NC(=S)N2CCCN(Cc3ccc(F)cc3)C2)c1 | · | 1 | · | ·
S=c1[nH]nc(-c2ccccn2)n1/N=C/c1ccc(-c2ccccc2Br)o1 | · | 1 | · | ·
Cc1ccc(C(=O)NN(CCC(=O)NC(C)(C)C)C2=NS(=O)(=O)c3ccccc32)cc1 | 7 | 9.6* | -12 | 2

Bioassay records: PubChem BioAssay, several laboratories
